# hiPSC survival – hiPSC single-cell survival enhancement; ATPlite luminescence; 100% = ROCK inhibitor wells, 0% = DMSO; survival enhancement, % at 20 µM; hit rate 0.044% among 360,000; in the data active = survival enhancement above about 18%;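 also: cells exposed to compounds for 16 hours before the ATP read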
# beta cell repl – inducers of beta-cell replication in MIN6 cells; hit rate 0.29% among 330,000; MIN6 cells proliferation, ATPlite luminescence, 48 h; cells starved in 0.2% serum; 100% = growth in 10% serum; AID 2380; proliferation, % at 10 µM;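 active = compounds whose signal lies at least 3.5 SD above the mean of all wells on their plate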;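 also: 0% = DMSO-treated cells in low-serum medium and 100% = 10% serum control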
# Apaf1 inhib – blocks human Apaf-1 apoptosome activity. O14727. reconstituted apoptosome caspase-3 activity, DEVD-Rh110 fluorescence. inhibition, % at 20 µM. hit rate 0.71% among 330,000. AID 489030; active = inhibition of at least 40% at 20 µM;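 also: plate controls were DMSO wells for no effect and DEVD-CHO caspase inhibitor wells for full effect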
#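 detection = Rh110 fluorescence intensity | test system = biochemical Apaf-1 apoptosome reconstitution | also added = cytochrome c and DEVD-Rh110 substrate | schedule = 30 min plus 50 min, RT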
# MPTP inh – blocks calcium-induced mitochondrial swelling; isolated mouse mitochondria, Ca2+ swelling absorbance, 30 min; inhibition, % at 10 µM; hit rate 1.4% among 360,000; AID 602449;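 active = inhibition of 50% or more, scaled per plate between neutral and stimulator controls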;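 also: 0% = DMSO wells given calcium and 100% = 1 mM EGTA wells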
# Exocytosis inh – blocks lytic granule exocytosis; TALL-104 LAMP-1 surface exposure, flow cytometry; cells stimulated with thapsigargin and PMA; hit rate 0.66% among 360,000; inhibition, % at 10 µM;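 active = inhibition above about 55%, limit read from the data; inconclusive = no clear call, values can overlap the other calls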
# UBC13 polyUb – blocks human UBC13 polyubiquitin chain formation. P61088. TR-FRET. inhibition, % at 20 µM. hit rate 0.47% among 330,000; in the data active = inhibition above about 45%, passing the limit was not always enough; inconclusive = no clear call, values can overlap the other calls
# Target sequence (P61088 whole entry, looked up): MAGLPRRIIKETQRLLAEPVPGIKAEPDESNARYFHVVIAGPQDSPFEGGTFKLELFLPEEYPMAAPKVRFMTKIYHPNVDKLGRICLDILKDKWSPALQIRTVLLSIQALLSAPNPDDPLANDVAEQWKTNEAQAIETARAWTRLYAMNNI
# Starred values were filed as active, the others as inactive; ? = inconclusive; nt = no result given. Hits are enriched below; roughly 3% of the tested compounds scored in any of these assays.
SMILES,hiPSC survival,beta cell repl,Apaf1 inhib,MPTP inh,Exocytosis inh,UBC13 polyUb
O=c1c2c3nc4ccccc4nc3n(Cc3ccccc3)c2ncn1Cc1ccco1,9,nt,nt,-3,93*,nt
O=C1/C(=C\c2ccccc2)CN(C(=O)CCN2CCCCC2)C/C1=C/c1ccccc1,4,nt,nt,0,83*,nt
Cc1ccc(S(=O)(=O)n2nc(OC(=O)c3c(F)cccc3Cl)cc2N)cc1,1,-2,5,-1,78*,4
COc1ccc(OCc2n(CC(=O)OC3CC(C)CCC3C(C)C)c3ccccc3[n+]2C)cc1 (configuration not stated),0,-6,19,34,64*,33
OCCNCc1cc(Br)ccc1OCc1ccccc1,-3,-1,-2,0,-5,-11
CS(=O)c1nc(-c2ccc(Br)cc2)cc(-c2ccccc2)c1C#N (configuration not stated),-3,-4,55*,3,53,3
CCN(CC)c1ccc(N=Cc2ccccc2[N+](=O)[O-])cc1,-2,0,62*,2,-8,-47
COC(=O)c1cccc2c1-c1ccccc1/C2=N/O,-2,5.5*,6,1,0,13
O=S(=O)(c1ccc(NC(=S)NN=C(Cc2ccccc2)Cc2ccccc2)cc1)N1CCOCC1,4,-2,5,1,-6,-27
Cc1sc2nc(CN3CCCC3)nc(N3CCN(S(=O)(=O)c4cccs4)CC3)c2c1C,-4,-6,20,12,-3,3
CCc1cccc(NC(=S)Nc2cccc3ccccc23)c1,0,-7,79*,3,5,-28
CCN(CC)c1ccc(/C=N/NC(=O)CNC(=O)c2ccc3c(c2)OCCO3)cc1,0,0,17,1,74*,4
O=C(c1ccc2oc(CCc3ccccc3)nc2c1)N1CCC(O)CC1,1,-2,-12,4,0,1
CC1CCN(c2ccc(C(=O)Nc3ccc4c(c3)OCO4)cc2[N+](=O)[O-])CC1,-1,-5,9,29,5,-28
COC(=O)[C@@H](Cc1ccccc1)NC(=O)/C=C/[C@H]1O[C@@H](n2cnc3c(NC(=O)c4ccccc4)ncnc32)[C@H](O)[C@@H]1O,4,nt,nt,0,-3,nt
COc1ccc(OC)c(NC(=O)C(CC(C)C)NC(=O)C2CCCCC2)c1 (configuration not stated),24*,-2,3,-1,2,16
C=CCC1(CC=C)CCCN1C(=O)c1cc(COc2ccc(F)c(F)c2)on1,-1,-7,31,0,1,-10
Nc1ccc(N)c(C(=O)O)c1,-1,-2,67*,4,0,29
O=C(Cn1nc(-c2ccccc2Cl)ccc1=O)Nc1ccccc1-c1ccccc1,2,-1,56*,0,2,-1
O=c1[nH]c(=O)n(Cc2ccco2)c2c1C(C(F)(F)F)(C(F)(F)F)N=C(CCc1ccccc1)N2,1,-5,28,7,1,-9
COc1ccc(O)c(N)c1,nt,-5,76*,nt,nt,-25
O=C(NCC(c1ccco1)N1CCCC1)c1cc2ccccc2s1 (configuration not stated),0,0,0,1,-1,10
O=C(CN1CCOCC1)N/N=C/C=C/c1ccccc1,0,8.9*,-6,-1,2,-12
CC(C)N1CCC(C)(C(=O)Nc2cccc3c2CCCC3)C1 (configuration not stated),-2,nt,nt,1,-1,nt
Cc1ccc(NC(=O)COC(=O)c2c(-c3ccccc3)noc2C)cc1,0,-3,16,0,-12,1
SMILES,hiPSC survival,beta cell repl,Apaf1 inhib,MPTP inh,Exocytosis inh,UBC13 polyUb
Nc1c(O)cccc1C(=O)O,4,-1,53*,-2,-2,-16
N#CCCN(Cc1cccnc1)C(=O)Nc1ccc(Cl)c(Cl)c1,-3,1,4,1,-5,12
COc1ccc(OC)c(C2CC(=O)N3CN(c4cccc(Cl)c4)CSC3=C2C#N)c1 (configuration not stated),1,-2,81*,0,-3,-13
Cc1ccc(Cn2cc(CN3CC(N4CCSCC4)CS3(=O)=O)nn2)cc1 (configuration not stated),0,nt,nt,0,15,nt
COc1ccc(C(=O)OCC(=O)c2c[nH]c3ccccc23)c(OC)c1,0,-4,6,0,11,8
NCc1csc(NC(=O)Nc2cccc(Cl)c2)n1,-3,nt,nt,2,?,nt
COC(=O)c1ccc2nc(-c3ccco3)c(Cc3cccc(F)c3)n2c1,1,nt,nt,-3,21,nt
COC1=CC(=O)C=C(OC)C1=O,-3,nt,nt,1,78*,nt
CCc1ccccc1N1CSC2=C(C#N)C(c3cc(OC)c(OC)cc3OC)CC(=O)N2C1 (configuration not stated),2,-3,43*,3,1,-39
COc1ccccc1NC(=S)NCCSc1ccc(Cl)cc1,3,0,18,-1,0,8
C#CCOCCOCCOCCNc1nc(N2CCN(C(=O)CCCCCCCCCCNC(=O)[C@H]([C@@H](C)CC)n3cc(CCCCN=C(N)N)nn3)CC2)nc(N2CCN(C(=O)CCCCCCCCCCNC(=O)[C@H](CCCN=C(N)N)n3cc(C[C@@H](C)CC)nn3)CC2)n1,nt,-8,46*,nt,nt,129*
O=C1Cc2ccccc2C(=O)N1OCc1ccc(Cl)cc1Cl,-1,-4,68*,-2,-2,-10
Cc1ccc(C(C)NC(=O)c2cc3cc(Br)ccc3oc2=N)cc1 (configuration not stated),0,-8,25,0,6,-7
Cc1cc(NS(=O)(=O)c2ccc(NC(=O)Cc3ccc([N+](=O)[O-])cc3)cc2)nc(C)n1,-1,-4,-6,-1,14,-6
NC(=S)N/N=C/c1ccc(-c2ccccc2)o1,-1,-4,13,-1,91*,8
COc1ccc(NC(=O)c2ccco2)c(NC(=O)c2ccc([N+](=O)[O-])cc2)c1,0,-4,12,0,-3,-7
COc1cccc(C(O)c2ncc(-c3ccc(C(F)(F)F)cc3)[nH]2)c1 (configuration not stated),1,nt,nt,2,19,nt
CC(C)/C=C1\CC/C(=C\c2ccc(N(C)C)cc2)C1=O,-1,0,2,34,56*,-45
O=S1(=O)[C@H]2C[C@H](CO)O[C@@]2(CO)CN1Cc1ccc(-c2ccc(F)cc2)cc1,-2,nt,12,-1,1,nt
O=C(O)CN1C(=O)c2ccc(Oc3ccc([N+](=O)[O-])cc3)cc2C1=O,0,2,1,-1,-3,-8
CN(CC(=O)NC(=O)NCc1ccccc1)CC(=O)Nc1ccc(Cl)c(C(F)(F)F)c1,0,-7,38,1,-3,7
COc1ccc(S(=O)(=O)Nc2cccc3c2O[C@H](CN(C)Cc2ccccc2)[C@@H](C)CN([C@H](C)CO)C3=O)cc1,0,-2,53*,1,1,-5
C#CCOCCOCCOCCNc1nc(N2CCN(C(=O)C(Cc3cc4ccccc4[nH]3)n3cc(C(N)C(C)CC)nn3)CC2)nc(N2CCN(C(=O)C(Cc3cc4ccccc4[nH]3)n3cc(C(N)C(C)CC)nn3)CC2)n1 (configuration not stated),-1,-1,37,3,-7,94*
COc1ccc(/C=C(\C#N)C(=O)N2COCC2(C)C)cc1,1,-2,5,1,56*,-9

# Assay outcomes (PubChem BioAssay)
